These results are taken from ChEMBL document CHEMBL1130405, “Cross-linking and sequence specific alkylation of DNA by aziridinyl quinones. 2. Structure requirements for sequence selectivity” (J Med Chem, 1997).

The term IC50 denotes the concentration at which inhibition is half-maximal. Read a high IC50 as weaker potency in that assay.

The test system of this experiment is K562. In words: In vitro cytotoxicity tested against human chronic leukemia K562 cells. Type of experiment: functional, cell-based. Put shortly:
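Human K562 chronic myeloid leukaemia cells, kept in log-phase suspension in RPMI 1640 with 10% horse serum at 37 °C, 5% CO2. Seeded at 600 cells/well and given continuous drug exposure for 5 days. Growth was read by MTT absorbance at 540 and 640 nm. Inhibition of growth was plotted against concentration, in triplicate at each concentration.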
Turning to `O=C1C=C(N2CC2)C(=O)C(Br)=C1N1CC1`, the IC50 amounted to 7.3 nM. Then `CC1=C(N2CC2)C(=O)C(Cl)=C(N2CC2)C1=O`, with 76 nM; and `CC1=CC(=O)C(N2CC2)=C(C)C1=O`, with 476 nM.

Compound `O=C1C=C(N2CC2)C(=O)C(I)=C1N1CC1` came in with an IC50 of 12.6 nM. Consider `CC1=C(C)C(=O)C(N2CC2)=CC1=O`, for which the IC50 amounted to 239 nM. This IC50 lies about 19-fold higher than the previous one. In turn, `Cc1ccc(C2=C(N3CC3)C(=O)C=C(N3CC3)C2=O)cc1` had an IC50 of 4.8 nM.

Compound `O=C1C(Cl)=C(N2CC2)C(=O)C(Cl)=C1N1CC1` returned an IC50 of 46 nM. This IC50 lies about 9.6-fold higher than the previous one. The result for `O=C1C=C(N2CC2)C(=O)C(c2ccc(Oc3ccccc3)cc2)=C1N1CC1` reads 170 nM. The result for `O=C1C(Br)=C(N2CC2)C(=O)C(Br)=C1N1CC1` reads 42 nM; that for `O=C1C(N2CC2)=C(N2CC2)C(=O)C(N2CC2)=C1N1CC1`, 5.8 nM. Then `O=C1C=C(N2CC2)C(=O)C(c2ccccc2)=C1N1CC1`, with 3.1 nM; and `O=C1C(F)=C(N2CC2)C(=O)C(F)=C1N1CC1`, with 10 nM; and `CC1=CC(=O)C(N2CC2)=CC1=O`, with 216 nM. `O=C1C(I)=C(N2CC2)C(=O)C(I)=C1N1CC1` came in with an IC50 of 50 nM. `CC1=C(N2CC2)C(=O)C(C)=C(N2CC2)C1=O` came in with an IC50 of 1.8 nM. This IC50 is about 28-fold lower than that of the compound before. The result for `O=C1C(F)=C(N2CC2)C(=O)C(N2CC2)=C1F` reads 39 nM; that for `OCC/N=C1C(O)=C(N2CC2)/C(=N\CCO)C(O)=C/1N1CC1`, 158 nM; that for `O=C1C=C(N2CC2)C(=O)C(Cl)=C1N1CC1`, 5.3 nM. Then `O=C1C=C(N2CC2)C(=O)C=C1N1CC1`, with 8.3 nM; and `O=C1C(c2ccccc2)=C(N2CC2)C(=O)C(c2ccccc2)=C1N1CC1`, with 67 nM. The result for `CCOC(=O)NC1=C(N2CC2)C(=O)C(NC(=O)OCC)=C(N2CC2)C1=O` [DIAZIQUONE] reads 63 nM.

As for `O=C1C=C(N2CC2)C(=O)C(N2CC2)=C1N1CC1` [TRIAZIQUONE], the midpoint of inhibition, the IC50, lay at 2.9 nM.
